High-throughput results as filed in PubChem.
HTR1E agonist: activates the human 5-HT1E serotonin receptor; CHO 5-HT1E Ga15 NFAT-bla reporter, FRET; 0% DMSO wells, 100% control agonist wells; activation, % at 6 µM; 0.69% of 65,000 active;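 active = activation above a set limit, the screen-wide mean activation plus 3 SD, cut at about 8.5% in these data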
Target sequence (P28566 whole entry, looked up): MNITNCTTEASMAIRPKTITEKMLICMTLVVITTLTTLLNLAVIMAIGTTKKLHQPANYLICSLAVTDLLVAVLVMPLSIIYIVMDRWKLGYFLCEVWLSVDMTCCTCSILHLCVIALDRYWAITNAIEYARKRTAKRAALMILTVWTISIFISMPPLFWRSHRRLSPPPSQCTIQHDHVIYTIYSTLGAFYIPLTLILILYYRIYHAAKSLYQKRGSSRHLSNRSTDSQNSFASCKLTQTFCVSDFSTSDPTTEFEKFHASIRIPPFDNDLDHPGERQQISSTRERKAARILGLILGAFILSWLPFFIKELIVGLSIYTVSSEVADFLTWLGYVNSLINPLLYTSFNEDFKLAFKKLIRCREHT
5HT1a ag: activates the human 5-HT1a serotonin receptor; P08908; CHO 5-HT1a Ga15 NFAT-bla reporter, FRET ratio; 0% basal, 100% maximal reference agonist; activation, % at 10 µM; 0.56% of 65,000 active; AID 567;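 active = activation above the screen-wide mean activation plus 3 SD, cut at about 19% in these data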
Jurkat tox 60K: reduces viability or proliferation of Jurkat cells. AID 463. inhibition, % at 4 µM. Jurkat E6.1 viability, ATP luminescence, 48 h. 1.2% of 56,000 active;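 active = inhibition above the mean inhibition of all tested compounds plus 3 SD, cut at about 28% in these data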
HEK293 NFkB inh: lowers PMA/ionomycin-induced NF-kB signal in HEK293 cells | inhibition, % at 3 µM | 0.21% of 62,000 active | HEK-293 NF-kB luciferase reporter, luminescence;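 active = inhibition above the mean of all tested compounds plus 3 SD, cut at about 40% in these data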
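System – HEK-293 cells with stable firefly luciferase reporter driven by four HIV NF-kB elements · Doses – one dose, 3 µM · Schedule – 1 h compound pre-incubation, 16 h PMA/ionomycin at 37 °C · Technique – luminescence from luciferase substrate reagent · Measure – percent inhibition normalized per plate to DMSO and reference-inhibitor controls · Replicates – tested once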
HTR1E antagonist: blocks the human 5-HT1E serotonin receptor | P28566 | CHO 5-HT1E Ga15 NFAT-bla reporter, FRET, antagonist | inhibition, % at 6 µM | 0.99% of 65,000 active;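 active = inhibition above a set limit, the mean inhibition across every tested compound plus 3 SD, cut at about 29% in these data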;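 also: signal is the 460 over 535 nm emission ratio of beta-lactamase substrate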
5HT1a antag: 5-HT1a (human) receptor antagonism. CHO 5-HT1a Ga15 NFAT-bla reporter, antagonist mode. 0.68% of 62,000 active. P08908. inhibition, % at 10 µM;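 active = inhibition above the mean of all tested compounds plus 3 SD, cut at about 43% in these data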;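 also: receptor stimulated by 5-CT agonist at 100 nM near EC80; beta-lactamase reporter measured by ratiometric fluorescence of a cleavable substrate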
Hits are given with their value; 0 = inactive; - = no result given. Rows were chosen to be rich in hits. Some 3.3% of all compounds tested hit in one or more screens of this group.

SMILES	HTR1E agonist	5HT1a ag	Jurkat tox 60K	HEK293 NFkB inh	HTR1E antagonist	5HT1a antag
CCc1ccc(S(=O)(=O)NCCc2cn3ccsc3n2)s1	0	0	0	0	0	0
COC(=O)Nc1ccc(S(=O)(=O)N2c3ccccc3CCC2C)cc1 (configuration not stated)	0	0	92	0	0	0
O=C(NCCc1ccccc1)c1ncn[nH]1	0	0	0	0	0	0
Cc1ccc(-c2noc(CCC(=O)N3CCCc4ccccc43)n2)cc1	0	0	0	0	0	0
COc1ccc(-c2nc3c(c(=O)n(C)c(=O)n3C)n2CC2CC(c3ccccc3)=NO2)cc1OC (configuration not stated)	0	0	0	0	0	0
O=C(Cc1cccs1)N(Cc1ccco1)C1(C(=O)NC2CCCC2)CCCCC1	0	0	-	0	0	63
Clc1ccc(CCNc2ncnc3nc[nH]c23)cc1	0	0	35	0	0	0
COCCn1nnnc1C(c1ccc(Cl)cc1)N1CCSCC1 (configuration not stated)	0	0	0	0	0	0
CCCCCCNC(=O)C(C(=O)OCC)C1CCCCC1 (configuration not stated)	0	0	0	0	0	0
CC(CCc1ccccc1)NC(=O)CSc1nc(N)cc(N)n1 (configuration not stated)	58	0	0	0	0	0
O=C1C(Cl)=C(NCC2CCCO2)C(=O)N1CCc1ccccc1 (configuration not stated)	0	0	0	0	0	0
CCN=c1scc(-c2ccc3c(c2)NC(=O)CO3)n1N=C1CCCC1	0	0	36	0	0	0
C=CCn1c(NCc2ccc(N(C)C)cc2)nc2ccccc21	0	0	0	0	0	0
CC(C)Nc1nc(-c2ccccc2)nc(-n2ccnc2)n1	0	0	0	0	30.3	0
CCC(=O)Oc1ccc2c(C)cc(=O)oc2c1C	0	65.0	0	0	0	0
CC(C)(C)n1ncc2c(=O)n(CC(=O)NCc3ccc(F)cc3)cnc21	0	0	54	0	0	0
CC(=O)Nc1ccc2nc(-c3cccnc3)[nH]c2c1	17	0	-	0	0	0
COCCn1c(=O)[nH]c2cc(C(=O)NCCN3CCN(c4ccccc4F)CC3)ccc2c1=O	0	0	-	0	0	52
CCN(CC)c1ccc(C2Nc3cccc4cccc(c34)N2)c(O)c1	0	0	-	-	32	-
CC(C)c1[nH]nc2c1C(Cc1ccccc1)C(C#N)=C(N)O2 (configuration not stated)	0	0	0	0	0	0
O=C(Nc1nccs1)c1ccc(COc2ccccc2Br)o1	0	0	0	0	0	0
Cc1cc(C(=O)CSc2nnc(NCc3ccccc3)s2)c(C)n1C	0	0	34	0	0	0
Cn1c(=O)oc2cc(S(=O)(=O)NC(Cc3ccccc3)C(=O)N3CCCCC3)ccc21 (configuration not stated)	0	0	0	0	0	0
COc1ccc(C2CC(C(F)(F)F)n3nc(C(=O)NCCN4CCOCC4)cc3N2)cc1 (configuration not stated)	0	36	0	0	0	0
O=C(CC(=O)N1CCN(c2ccccn2)CC1)Nc1ccc2nc3n(c(=O)c2c1)CCCCC3	0	0	0	0	0	0
SMILES	HTR1E agonist	5HT1a ag	Jurkat tox 60K	HEK293 NFkB inh	HTR1E antagonist	5HT1a antag
N#Cc1nc(N2CCCCC2)nc(N2CCOCC2)n1	0	0	42	0	0	0
COc1ccc(C(=O)Nc2ccc(N3CCOCC3)cc2)cc1OC	0	0	0	0	0	0
Cc1cc(C(=O)CN2C(=O)c3ccccc3S2(=O)=O)c(C)n1CC1CCCO1 (configuration not stated)	0	0	0	84	0	0
CC1=C(C(=O)OC2CCCC2)C(c2ccc(C)o2)C2=C(CC(c3cccs3)CC2=O)N1 (configuration not stated)	0	0	0	0	39	45
COc1cc(C)c(N)cc1C(C)C	23	0	0	0	0	0
COc1ccc(NC(=O)CSc2nccn2-c2ccccc2)c(OC)c1	21.9	0	0	0	0	0
CN1C(=O)CC(N2CCN(c3ccc(Cl)c(Cl)c3)CC2)C1=O (configuration not stated)	0	0	-	-	40	-
CCN(CC)CCNC(=O)c1sc2nc(-c3ccccc3)cn2c1C	0	0	0	0	0	0
COc1ccc(NC(=O)CN(c2ccc(C)cc2)S(=O)(=O)c2c(C)nn(C)c2C)cc1OC	0	0	0	0	0	0
CC(C)CCNC(=O)CN(C(=O)CCC(=O)Nc1ccccn1)c1ccc2c(c1)OCO2	0	0	0	0	0	0
CCOc1ccc2[nH]c(=O)c(CN(Cc3cccs3)Cc3nnnn3C(C)(C)CC)cc2c1	9.5	0	0	0	0	0
CCCC(=O)N1CCN(S(=O)(=O)c2cc(Cl)ccc2OC)CC1	0	0	0	0	0	0
